High-throughput results: PubChem, several laboratories
The list is not random: actives were taken first. Their share in the collection is about 2.2%.
GSTO1 inh: GSTO1 inhibition, counter-screen for RBBP9 inhibitors | inhibition, % at 5.96 µM | P78417 | 300,000 compounds, 1.1% hits | recombinant GSTO1, activity-based probe fluorescence polarization;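 active means inhibition above the campaign mean inhibition plus 3 SD, cut at about 35% in these data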;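 further: 0% = GSTO1-1 with DMSO and 100% = wells lacking GSTO1-1 enzyme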
UBC13 polyUb: human UBC13 polyubiquitination inhibition | inhibition, % at 20 µM | 330,000 compounds, 0.47% hits | UBC13 polyubiquitin chain formation, TR-FRET; in the data active means inhibition above about 45%, passing the limit was not always enough
Rin1 Abl inh: inhibitors of human Rin1-Abl protein interaction | P00519+Q13671 | TR-FRET Rin1/Abl binding, biochemical | inhibition, % at 7.35 µM | 360,000 compounds, 0.4% hits; in the data active means inhibition above about 5%, passing the limit was not always enough
UBC9 SUMO inh: blocks human SUMOylation mediated by UBC9; P63279; HTRF SUMOylation assay, SAE1/SAE2 + UBC9, in vitro; inhibition, % at 35 µM; 290,000 compounds, 0.36% hits; AID 2006; in the data active means inhibition above about 50%, passing the limit was not always enough
Apaf1 inhib: inhibitors of human Apaf-1 apoptosome | O14727 | reconstituted apoptosome caspase-3 activity, DEVD-Rh110 fluorescence | inhibition, % at 20 µM | 330,000 compounds, 0.71% hits; active means inhibition of at least 40% at 20 µM;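 further: plate controls were DMSO wells for no effect and DEVD-CHO caspase inhibitor wells for full effect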
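System – cell-free apoptosome with Apaf-1, procaspase-3 and caspase-9 · Buffer or medium – pH 7.5 Hepes buffer with CHAPS, BSA, DTT · Also added – cytochrome c with DEVD-Rh110 · Times – 30 min compound preincubation, 50 min activation, room temperature · Technique – Rh110 fluorescence intensity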
PAD4 inh: PAD4 (human) enzyme inhibition | Q9UM07 | recombinant PAD4, RCA probe fluorescence polarization | inhibition, % at 6.36 µM | 330,000 compounds, 0.41% hits;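 active means percent inhibition above a cutoff equal to the mean of all tested compounds plus 3 SD, cut at about 15% in these data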;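 further: 0% = PAD4 with RCA probe and DMSO and 100% = probe without PAD4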
An asterisk follows results filed as active; ? = inconclusive; . = not tested or not shown.

SMILES | GSTO1 inh | UBC13 polyUb | Rin1 Abl inh | UBC9 SUMO inh | Apaf1 inhib | PAD4 inh
CC(C)c1ccc(NC(=S)Nc2cccc3ccccc23)cc1 | -0.7 | ? | -5.6 | 95.4 | 84.0* | -1.6
CC(C)c1ccc(-c2nc3c([nH]2)c(=O)n(C)c(=O)n3C)cc1 | -1.1 | 3.9 | -3.0 | 1.1 | 0.7 | 5.1
NC(=O)N/N=C/c1ccc2cccc(OCc3ccccc3)c2n1 | 19.8 | 12.2 | -4.2 | 57.5* | 0.2 | 8.7
CCN1CCN(c2ccc(S(=O)(=O)N3CCCCC3)cc2NC(=O)COc2ccccc2)CC1 | 4.9 | 3.3 | -1.6 | . | 22.9 | -1.4
CC(NC(=O)OC(C)(C)C)C(=O)Oc1ccc2ccc(=O)oc2c1 (centres undefined) | 1.9 | 17.4 | -1.5 | 52.0* | -2.0 | -1.1
Fc1ccc(-n2nnc(-c3cccnc3Cl)n2)cc1 | 0.5 | -12.5 | 1.6 | -12.6 | 2.8 | -4.6
Cc1sc2ncnc(NCCCN3CCCC3=O)c2c1C | 36.9* | 16.1 | 1.4 | -7.7 | -7.8 | 0.3
CCOc1c(C)cnc2c1c(=O)n(CC(=O)NCC1CCCO1)c(=O)n2C (centres undefined) | 2.5 | 1.5 | 2.0 | . | -6.4 | -1.3
O=C(O)c1cc(Nc2cc(Cl)c3nonc3c2[N+](=O)[O-])ccc1O | 35.9* | -52.1 | -0.1 | 36.4 | 16.0 | 6.1
COc1ccc2oc(=O)c(C(=O)NCc3ccco3)cc2c1 | -0.8 | 7.0 | 1.2 | 51.8* | -20.5 | 2.1
O=C(Nc1cccc2nsnc12)c1ccc(-c2ccc(Br)cc2)o1 | 5.4 | 45.0 | -3.4 | 73.0* | 33.4 | -10.6
CC(=NC1CC1)c1c(-c2ccccc2)[nH]n(-c2nc3ccccc3s2)c1=O | -1.0 | 17.9 | -4.0 | 11.0 | 2.2 | 4.7
COC(CN(C)C(=O)C1CCCN(S(=O)(=O)c2ccc3c(c2)oc(=O)n3C)C1)OC (centres undefined) | 4.9 | -7.6 | 0.4 | -15.7 | 7.3 | -1.3
O=C(CSc1ccc(Cl)cc1)c1ccco1 | 36.5* | -0.1 | 1.4 | 7.3 | 5.1 | 0.4
CCCCn1c(=O)[nH]c2nc3cc(N)ccc3nc2c1=O | 25.0 | . | -39.4 | 97.9* | . | 14.0
COCCN(C(=O)COC(=O)c1ccc2ccccc2c1)c1c(N)n(Cc2ccccc2)c(=O)[nH]c1=O | . | . | -1.4 | . | . | .
CCCN1CCN(C(=O)Cn2nc(C)n3c(cc4c(OC)cccc43)c2=O)CC1 | . | . | -1.4 | . | . | .
O=C(/C=C/c1ccc(NC(=O)c2ccccc2-c2ccccc2C(=O)O)cc1)c1ccccc1 | -49.9 | -26.8 | -1.3 | 37.4 | 21.7 | -16.4
CC(C)CC(=O)O/N=C1\C(=O)N(Cc2ccc(Cl)cc2)c2ccc([N+](=O)[O-])cc21 | 40.3* | -10.8 | . | 11.6 | 17.6 | 0.8
N#Cc1c(-c2cccc(Br)c2)cc(-c2ccco2)[nH]c1=O | -24.6 | -6.6 | -0.2 | 79.3* | 19.5 | -9.5
CCN(CC)CCNC(=O)c1ccc(NC(=O)c2cc(S(=O)(=O)N3CCCCC3)ccc2N2CCOCC2)cc1 | . | . | 2.5 | . | . | .
Cc1[nH]n(-c2ncc(-c3ccccc3)s2)c(=O)c1C(c1ccc(Br)cc1)C(C#N)C#N (centres undefined) | 9.0 | -30.0 | -1.3 | 63.8* | 13.3 | 1.4
Cc1cc(NC(=O)C2CC(=O)N(c3ccc(F)cc3)C2)no1 (centres undefined) | 4.7 | 4.5 | -0.8 | -1.8 | 4.2 | 3.9
COc1ccc(-c2nc(SCC(=O)Nc3cc(C)on3)n[nH]2)cc1 | 8.2 | -6.3 | 1.6 | 50.5* | -0.1 | -5.6
O=[N+]([O-])c1ccc(Sc2cccc[n+]2[O-])c2nonc12 | . | . | -2.5 | 66.5* | . | .
C=CCN1CCc2c(cc(O)c(O)c2Cl)C(c2ccccc2)C1 (centres undefined) | 11.9 | 5.4 | 7.5 | -0.3 | 6.2 | -2.1
CC(=O)N(C)C1=C(N2CCOCC2)C(=O)c2ccccc2C1=O | 59.3* | -125.2 | -11.0 | 19.5 | 64.8* | -18.4
COc1ccc2[nH]c3c(c2c1)CCN1C(=O)C(CC(=O)NCCCn2ccnc2)C[C@H](C(=O)N2CCCCC2)[C@@]31CCc1ccccc1 (some centres undefined) | . | . | -2.3 | . | 31.1 | -3.7
O=C(Cn1nc(-c2ccccc2Cl)ccc1=O)Nc1ccccc1-c1ccccc1 | 8.1 | -1.2 | 1.0 | -11.9 | 55.8* | -1.2
